According to ChEMBL document CHEMBL1154900, “Modified phenazines from an Indonesian Streptomyces sp” (2010):
Active and inactive are the calls of the source. The rule behind the calls is not given here.

Assays:
Staphylococcus aureus [1] = assay: Antibacterial activity against Staphylococcus aureus at 24 ug/disk by agar diffusion method; assay type: functional
Outline: (§1)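 Disk agar diffusion screen. Each sample was loaded per disk at the stated amount, either 14 µg/disk or 24 and 56 µg/disk. All six organisms were tested in one panel: S. aureus, B. subtilis, E. coli, P. aeruginosa, the fungus M. miehei and the yeast C. albicans.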

Bacillus subtilis [2] = assay: Antibacterial activity against Bacillus subtilis at 24 ug/disk by agar diffusion method; assay type: functional, organism-based; outline: as §1
Escherichia coli [3] = assay: Antibacterial activity against Escherichia coli at 24 ug/disk by agar diffusion method; assay type: functional, organism-based; outline: as §1
Pseudomonas aeruginosa [4] = assay: Antibacterial activity against Pseudomonas aeruginosa at 24 ug/disk by agar diffusion method; assay type: functional, organism-based; outline: as §1
Rhizomucor miehei [5] = assay: Antifungal activity against Mucor miehei at 24 ug/disk by agar diffusion method; assay type: functional, organism-based; outline: as §1
Candida albicans [6] = assay: Antifungal activity against Candida albicans at 24 ug/disk by agar diffusion method; assay type: functional, organism-based; outline: as §1
Staphylococcus aureus [7] = assay: Antibacterial activity against Staphylococcus aureus at 56 ug/disk by agar diffusion method; assay type: functional, organism-based; outline: as §1
Bacillus subtilis [8] = assay: Antibacterial activity against Bacillus subtilis at 56 ug/disk by agar diffusion method; assay type: functional, organism-based; outline: as §1
Escherichia coli [9] = assay: Antibacterial activity against Escherichia coli at 56 ug/disk by agar diffusion method; assay type: functional, organism-based; outline: as §1
Pseudomonas aeruginosa [10] = assay: Antibacterial activity against Pseudomonas aeruginosa at 56 ug/disk by agar diffusion method; assay type: functional, organism-based; outline: as §1
Rhizomucor miehei [11] = assay: Antifungal activity against Mucor miehei at 56 ug/disk by agar diffusion method; assay type: functional, organism-based; outline: as §1
Candida albicans [12] = assay: Antifungal activity against Candida albicans at 56 ug/disk by agar diffusion method; assay type: functional, organism-based; outline: as §1

SMILES	zone of inhibition at 24 µg/disc (Staphylococcus aureus [1]; read-out: IZ)	Activity (Bacillus subtilis [2])	inhibition zone (IZ) (Escherichia coli [3])	Activity (Pseudomonas aeruginosa [4])	Activity (Rhizomucor miehei [5])	Activity (Candida albicans [6])	Activity (Staphylococcus aureus [7])	Activity (Bacillus subtilis [8])	Activity (Escherichia coli [9])	Activity (Pseudomonas aeruginosa [10])	Activity (Rhizomucor miehei [11])	Activity (Candida albicans [12])	Activity (Staphylococcus aureus [1])	Activity (Escherichia coli [3])
CCC(=O)C(C)C(=O)C(C)(Cc1ccc(OC)c2nc3c(C(=O)O)cccc3nc12)C(=O)OC (centres undefined)	14 mm	inactive	inactive	inactive	inactive	inactive	inactive	inactive	inactive	inactive	inactive	inactive	–	–
CCC(=O)C(C)C(=O)C1(C)Cc2ccc(OC)c3c2N(C1=O)c1cccc(C(=O)O)c1N3 (centres undefined)	–	inactive	–	inactive	inactive	inactive	inactive	inactive	inactive	inactive	inactive	inactive	inactive	inactive
